As usually defined, the IC50 is the point on the concentration scale where inhibition reaches its midpoint. Usually logD stands for the decadic logarithm of the distribution of all forms, ionised or not, between an organic phase and buffer at a given pH. For orientation: inhibition means the share of the control response that was lost under treatment.

Data set [1] in a line: Antiinflammatory activity in Balb/c mouse splenocytes assessed as LPS-induced TNF-alpha production after 18 to 24 hrs by AlphaLISA. Type of data set: functional, cell-based. To be noted: Splenocyte. (In general: Alpha assays give light when donor and acceptor beads are brought close together.)
In data set [2] the target is T1, 3',5'-cyclic-AMP phosphodiesterase 4B (Homo sapiens, UniProt Q07343). Description: Inhibition of human recombinant PDE4B (152 to 564 amino acids) using cAMP as substrate after 30 mins by plate reader analysis.
A short description of data set [3]: Permeability of the compound at pH 7.4 after 4 hrs by PAMPA. Type of data set: ADME. To be noted: read-out: permeability. The method, boiled down: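 Passive membrane permeability was measured by PAMPA at pH 7.4. The effective permeability coefficient Pe is reported in 10^-6 cm/sec.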
A general note: In PAMPA a lipid-coated filter parts donor from acceptor wells.

A short description of data set [4]: Octanol-phosphate buffer partition coefficient, log D of the compound at pH 7.4 after 12 hrs by shake flask method. Type of data set: physicochemical.
Data set [5] deals with T1, 3',5'-cyclic-AMP phosphodiesterase 4B. Description: Inhibition of human recombinant PDE4B (152 to 564) using cAMP as substrate at 10 uM after 30 mins by plate reader analysis.
For a further data set, the system named is Mus musculus. Nature of the data set: Antiinflammatory activity in ip dosed BALB/c mouse assessed as inhibition of LPS-induced pulmonary neutrophilia administered 30 mins prior to LPS challenge measured after 4 to 5 hrs. Type of data set: functional. To be noted: for ED50: read-out: ID50 (the source's name).

Calls of active or inactive are those of the source. The rule behind the calls is not given here.

T1 sequence (Q07343 whole entry, the tested form may be a part): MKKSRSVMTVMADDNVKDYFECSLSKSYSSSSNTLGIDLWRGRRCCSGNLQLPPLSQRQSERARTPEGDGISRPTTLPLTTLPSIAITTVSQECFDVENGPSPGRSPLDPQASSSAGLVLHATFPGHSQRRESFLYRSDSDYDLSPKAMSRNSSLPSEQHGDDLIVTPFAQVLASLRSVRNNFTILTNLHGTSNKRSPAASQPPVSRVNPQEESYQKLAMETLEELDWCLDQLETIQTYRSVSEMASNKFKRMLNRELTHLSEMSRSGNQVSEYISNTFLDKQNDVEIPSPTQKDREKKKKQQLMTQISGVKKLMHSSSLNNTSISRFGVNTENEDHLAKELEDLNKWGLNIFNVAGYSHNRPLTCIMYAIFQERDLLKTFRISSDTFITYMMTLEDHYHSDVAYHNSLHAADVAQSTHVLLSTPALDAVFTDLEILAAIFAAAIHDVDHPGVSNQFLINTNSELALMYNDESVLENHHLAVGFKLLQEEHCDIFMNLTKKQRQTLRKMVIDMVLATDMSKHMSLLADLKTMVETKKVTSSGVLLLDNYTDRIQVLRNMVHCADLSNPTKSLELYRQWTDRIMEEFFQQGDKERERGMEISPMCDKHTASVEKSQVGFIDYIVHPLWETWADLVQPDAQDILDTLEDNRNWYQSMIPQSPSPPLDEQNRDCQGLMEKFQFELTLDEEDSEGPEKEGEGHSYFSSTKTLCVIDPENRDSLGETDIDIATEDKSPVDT

For `CC(C)(C)NC(=O)Cc1ccc(Nc2nc(-c3ccccc3)nc3c2S(=O)(=O)CCC3)cc1`, the half-maximal inhibitory concentration (IC50) in data set [1] is 8.5 nM; in data set [2], 11 nM.

Consider `CNC(=O)Cc1ccc(Nc2nc(-c3ccccc3)nc3c2S(=O)(=O)CCC3)cc1`, for which the IC50 was determined as 35 nM in data set [1] and 27 nM in data set [2].

`O=C(O)CC1CCN(c2nc(-c3ccccc3)nc3c2CS(=O)(=O)C3)CC1`: the IC50 in data set [2] is 190 nM.

As to `O=C(O)Cc1ccc(Nc2nc(-c3ccccc3)nc3c2CS(=O)(=O)C3)cc1`, the Papp at 4 h in data set [3] is under 2 ×10⁻⁶ cm/s. Further, the figures for the IC50 in data set [1] and in data set [2] were 970 nM and 140 nM, respectively. In data set [4], this molecule had a pH-dependent lipophilicity (logD) at 12 h of 0.016.

`O=C(O)CCc1ccc(Nc2nc(-c3ccccc3)nc3c2CS(=O)(=O)C3)cc1`: the IC50 in data set [2] is 800 nM.

On to `O=C(O)Cc1ccc(Nc2nc(-c3ccccc3)nc3c2COC3)cc1`, for which the 50% inhibitory concentration (IC50) in data set [2] was determined as 2200 nM.

Turning to `O=C(O)CC1CCN(c2nc(-c3ccccc3)nc3c2CSC3)CC1`, the IC50 in data set [2] is 150 nM.

Take `O=C(O)Cc1ccc(Nc2nc(-c3ccccc3)nc3c2CCCCC3)cc1`: in data set [5], the inhibition amounted to 35%.

For the molecule `O=C(Nc1c(Cl)cncc1Cl)c1ccc(OC(F)F)c(OCC2CC2)c1` [ROFLUMILAST], the concentration for half-maximal inhibition (IC50) in data set [1] turned out to be 1.2 nM.

Regarding `O=C(O)Cc1ccc(Nc2nc(-c3ccccc3)nc3c2CCS(=O)(=O)C3)cc1`, in data set [3], the Papp at 4 h was under 2 ×10⁻⁶ cm/s. For the same molecule, the results for the 50% inhibitory concentration (IC50) in data set [1] and in data set [2] were over 10000 nM and 28 nM, respectively. Further, the log distribution coefficient (logD) at 12 h in data set [4] is -0.45.

Turning to `O=C(O)Cc1ccc(Nc2nc(-c3ccccc3)nc3c2S(=O)(=O)CCC3)cc1`, in data set [3], the Papp at 4 h came to 5.8 ×10⁻⁶ cm/s. Further, the IC50 stood at 390 nM in data set [1] and 25 nM in data set [2]. For the same molecule, in data set [4], the pH-dependent lipophilicity (logD) at 12 h was 0.43.

As to `CC(C)CNC(=O)Cc1ccc(Nc2nc(-c3ccccc3)nc3c2S(=O)(=O)CCC3)cc1`, the IC50 in data set [1] turned out to be 4.7 nM; in data set [2], 6.6 nM.

`O=C(O)Cc1ccc(Nc2nc(-c3ccccc3)nc3ccccc23)cc1`: in data set [2], the half-maximal inhibitory concentration (IC50) worked out at 480 nM.

As for `O=C(Cc1ccc(Nc2nc(-c3ccccc3)nc3c2S(=O)(=O)CCC3)cc1)Nc1ccccc1`, the IC50 in data set [1] is 18 nM; in data set [2], 43 nM.

In the case of `O=C(O)CN1CCC(Nc2nc(-c3ccccc3)nc3c2CS(=O)(=O)C3)CC1`, the IC50 in data set [2] stood at 3000 nM.

In the case of `O=C(O)CN1CCN(c2nc(-c3ccccc3)nc3c2CS(=O)(=O)C3)CC1`, the half-maximal inhibitory concentration (IC50) in data set [2] turned out to be 5000 nM.

Turning to `O=C(O)Cc1ccc(Nc2nc(-c3ccccc3)nc3c2SCCC3)cc1`, in data set [3], the Papp at 4 h turned out to be 15.5 ×10⁻⁶ cm/s. Further, the half-maximal inhibitory concentration (IC50) was determined as 90 nM in data set [1] and 29 nM in data set [2]. In data set [4], the logD at 12 h was 1.4.

As to `O=C(O)Cc1ccc(Nc2nc(-c3ccccc3)nc3c2CCCC3)cc1`, the half-inhibitory concentration (IC50) in data set [2] came out at 430 nM.

Turning to `O=C(O)Cc1cccc(Nc2nc(-c3ccccc3)nc3c2CS(=O)(=O)C3)c1`, the IC50 in data set [2] is 2500 nM.

Regarding `O=C(O)Cc1ccc(Nc2nc(-c3ccccc3)nc3sccc23)cc1`, the IC50 in data set [2] worked out at 230 nM.

As to `O=C(O)Cc1ccc(Nc2nc(-c3ccccc3)nc3c2CS(=O)(=O)CC3)cc1`, in data set [2], the IC50 came to 7900 nM.

With `CC(C)(C)CNC(=O)Cc1ccc(Nc2nc(-c3ccccc3)nc3c2S(=O)(=O)CCC3)cc1`, in the data set on Mus musculus, the outcome was inactive. In addition, the IC50 was determined as 0.8 nM in data set [1] and 4.7 nM in data set [2].

On to `CCCCNC(=O)Cc1ccc(Nc2nc(-c3ccccc3)nc3c2S(=O)(=O)CCC3)cc1`, for which the ED50 with Mus musculus was 23 mg/kg. Further, the IC50 in data set [1] came to 13 nM; in data set [2], 22 nM.

In the case of `O=C(O)Cc1ccc(Nc2nc(-c3ccccc3)nc3c2S(=O)(=O)CC3)cc1`, the results for the IC50 in data set [1] and in data set [2] were over 10000 nM and 280 nM, respectively.

For the molecule `O=C(O)Cc1ccc(Nc2nc(-c3ccccc3)nc3ncccc23)cc1`, the inhibition in data set [5] worked out at 14%.

On to `NC(=O)Cc1ccc(Nc2nc(-c3ccccc3)nc3c2S(=O)(=O)CCC3)cc1`, for which the Papp at 4 h in data set [3] is over 50 ×10⁻⁶ cm/s. For the same molecule, the IC50 stood at 8.5 nM in data set [1] and 16 nM in data set [2]. The same molecule displayed a pH-dependent lipophilicity (logD) at 12 h in data set [4] of 2.9.

Regarding `O=C(O)Cc1ccc(Nc2nc(-c3ccccc3)nc3c2CCC3)cc1`, the 50% inhibitory concentration (IC50) in data set [2] came out at 610 nM.

On to `CCCNC(=O)Cc1ccc(Nc2nc(-c3ccccc3)nc3c2S(=O)(=O)CCC3)cc1`, for which the ED50 in the data set on Mus musculus is 18 mg/kg. The IC50 in data set [1] was 9.8 nM; in data set [2], 7.5 nM.

On to `CN(C)C(=O)Cc1ccc(Nc2nc(-c3ccccc3)nc3c2S(=O)(=O)CCC3)cc1`, for which the results for the IC50 in data set [1] and in data set [2] were 17 nM and 33 nM, respectively.

With `O=C(O)Cc1ccc(Nc2nc(-c3ccccc3)nc3c2CSC3)cc1`, the Papp at 4 h in data set [3] was 13.3 ×10⁻⁶ cm/s. Besides, the values for the half-maximal inhibitory concentration (IC50) in data set [1] and in data set [2] were 220 nM and 29 nM, respectively. For the same molecule, the logD at 12 h in data set [4] turned out to be 1.3.
